According to ChEMBL document CHEMBL1159064 (J Med Chem, 2010):
Calls of active or inactive are those of the source. The rule behind the calls is not given here.

What was measured:
[1] = target: T1, 5-hydroxytryptamine receptor 1A (Homo sapiens, UniProt P08908); test: Displacement of [3H]8-OH-DPAT from 5HT1A receptor expressed in CHO cells by liquid scintillation counting; assay type: cell-based
T1 sequence (P08908 whole entry): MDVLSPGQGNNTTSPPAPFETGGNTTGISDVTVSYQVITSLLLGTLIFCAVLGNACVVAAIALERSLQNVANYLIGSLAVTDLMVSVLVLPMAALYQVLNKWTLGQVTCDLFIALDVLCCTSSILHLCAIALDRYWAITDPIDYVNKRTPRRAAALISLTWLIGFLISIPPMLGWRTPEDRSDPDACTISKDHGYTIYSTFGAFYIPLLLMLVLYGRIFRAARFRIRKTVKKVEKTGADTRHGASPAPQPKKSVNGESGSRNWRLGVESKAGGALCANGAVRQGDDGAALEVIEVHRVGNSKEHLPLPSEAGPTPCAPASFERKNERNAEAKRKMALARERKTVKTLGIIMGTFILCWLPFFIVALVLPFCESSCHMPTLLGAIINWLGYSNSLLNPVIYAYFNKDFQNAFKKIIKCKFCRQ
Method in brief: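 Binding buffer 50 mM Tris, 4 mM MgCl2, pH 7.4. Nonspecific binding defined with 10 μM of a selective 5-HT1A antagonist. GF/B filtration with cold Tris/EDTA wash, scintillation counting. IC50/Ki by sigmoidal nonlinear regression. Mean of 5-6 experiments.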

D(2) dopamine receptor = D(2) dopamine receptor (Homo sapiens, UniProt P14416); test: Displacement of [3H]spiperone from dopamine D2 receptor expressed in HEK293 cells by liquid scintillation counting; assay type: cell-based
Method in brief: (§1)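 Membranes from stably transfected HEK293 cells (15 μg/tube) expressing D1 (radioligand [3H]SCH23390) or D2 (radioligand [3H]spiperone), 0.7 nM radioligand, compound 1 nM–100 μM, duplicate tubes, 50 min at 30 °C. Buffer 50 mM Tris, 4 mM MgCl2, pH 7.4. Nonspecific binding with 10 μM SCH23390 (D1) or spiperone (D2). GF/B filtration, scintillation counting. Ki by sigmoidal nonlinear regression.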

D(1A) dopamine receptor = D(1A) dopamine receptor (Homo sapiens, UniProt P21728); test: Displacement of [3H]SCH23390 from dopamine D1 receptor expressed in HEK293 cells by liquid scintillation counting; assay type: cell-based; method in brief: as §1
[2] = target: T2, 5-hydroxytryptamine receptor 1A (Homo sapiens) (UniProt P08908); test: Antagonist activity at 5HT1A receptor expressed in CHO cells assessed as inhibition of 5-HT-stimulated [35S]GTPgamma binding relative to control; assay type: functional, cell-based
T2 sequence (whole entry): T1 sequence (P08908 whole entry)

[3] = target: T1, 5-hydroxytryptamine receptor 1A; test: […] activity at 5HT1A receptor expressed in CHO cells assessed as inhibition of 5-HT-stimulated [35S]GTPgamma binding; assay type: functional, cell-based
[4] = target: T2, 5-hydroxytryptamine receptor 1A (Homo sapiens); test: Agonist activity at 5HT1A receptor expressed in CHO cells assessed as stimulation of [35S]GTPgamma binding relative to control; assay type: functional, cell-based
[5] = target: T1, 5-hydroxytryptamine receptor 1A; test: Agonist activity at 5HT1A receptor expressed in CHO cells assessed as stimulation of [35S]GTPgamma binding; assay type: functional, cell-based
Rattus norvegicus [6] = test: Increase in ventral tegmental area dopaminergic neuron bursting level in D2-like receptor antagonist raclopride-pretreated Sprague-Dawley rat at 1 mg/kg, iv in pretreated with 5HT1A receptor antagonist WAY-100635; assay type: functional, organism-based; design: dose 1 mg/kg
Rattus norvegicus [7] = test: Increase in ventral tegmental area dopaminergic neuron bursting level in D2-like receptor antagonist raclopride-pretreated Sprague-Dawley rat at 1 mg/kg, iv relative to untreated control; assay type: functional, organism-based; design: dose 1 mg/kg
Rattus norvegicus [8] = test: Increase in ventral tegmental area dopaminergic neuron firing rate in D2-like receptor antagonist raclopride-pretreated Sprague-Dawley rat at 1 mg/kg, iv in presence of 5HT1A receptor antagonist WAY-100635 administered post compound dose; assay type: functional, organism-based; design: dose 1 mg/kg
Rattus norvegicus [9] = test: Anxiolytic effect in Sprague-Dawley rat assessed as increase in time spent at open arm at 3 mg/kg, ip pretreated for 1 hr by elevated plus maze test; assay type: functional, organism-based; design: dose 3 mg/kg
Method in brief: (§2)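 Male rats, 250-300 g, given saline or test compound ip (1.0 or 3.0 mg/kg) 1 h before the maze. Two open and two closed arms (40 cm walls), 50 × 10 cm arms, raised 50 cm. Rat placed on centre facing a closed arm and allowed 5 min to explore. Video tracking recorded open-arm entries and time. Mean ± SE, n = 7-9; comparison to the saline group.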

Rattus norvegicus [10] = test: Increase in ventral tegmental area dopaminergic neuron firing rate in D2-like receptor antagonist raclopride-pretreated Sprague-Dawley rat at 1 mg/kg, iv in pretreated with 5HT1A receptor antagonist WAY-100635; assay type: functional, organism-based; design: dose 1 mg/kg
Rattus norvegicus [11] = test: Increase in ventral tegmental area dopaminergic neuron bursting level in D2-like receptor antagonist raclopride-pretreated Sprague-Dawley rat at 1 mg/kg, iv in presence of 5HT1A receptor antagonist WAY-100635 administered post compound dose; assay type: functional, organism-based; design: dose 1 mg/kg
Rattus norvegicus [12] = test: Anxiolytic effect in Sprague-Dawley rat assessed as increase in number of entries at open arm at 3 mg/kg, ip pretreated for 1 hr by elevated plus maze test; assay type: functional, organism-based; design: dose 3 mg/kg; method in brief: as §2
Rattus norvegicus [13] = test: Anxiolytic effect in Sprague-Dawley rat assessed as increase in time spent at open arm at 1 mg/kg, ip pretreated for 1 hr by elevated plus maze test; assay type: functional, organism-based; design: dose 1 mg/kg; method in brief: as §2
Rattus norvegicus [14] = test: Anxiolytic effect in Sprague-Dawley rat assessed as increase in number of entries at open arm at 1 mg/kg, ip pretreated for 1 hr by elevated plus maze test; assay type: functional, organism-based; design: dose 1 mg/kg; method in brief: as §2

D(1A) dopamine receptor, sequence (P21728 whole entry): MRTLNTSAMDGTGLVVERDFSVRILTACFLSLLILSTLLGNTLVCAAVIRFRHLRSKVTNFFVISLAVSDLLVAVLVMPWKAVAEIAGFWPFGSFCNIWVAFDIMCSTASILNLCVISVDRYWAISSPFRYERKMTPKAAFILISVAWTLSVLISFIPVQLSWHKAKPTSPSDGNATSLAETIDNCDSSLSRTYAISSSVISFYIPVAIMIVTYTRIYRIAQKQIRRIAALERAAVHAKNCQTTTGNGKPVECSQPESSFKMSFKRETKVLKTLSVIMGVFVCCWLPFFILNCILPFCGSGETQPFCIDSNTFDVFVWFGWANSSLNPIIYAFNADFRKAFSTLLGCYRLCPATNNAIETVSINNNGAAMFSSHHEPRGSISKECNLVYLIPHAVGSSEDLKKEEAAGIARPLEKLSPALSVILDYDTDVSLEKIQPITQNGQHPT
D(2) dopamine receptor, sequence (P14416 whole entry): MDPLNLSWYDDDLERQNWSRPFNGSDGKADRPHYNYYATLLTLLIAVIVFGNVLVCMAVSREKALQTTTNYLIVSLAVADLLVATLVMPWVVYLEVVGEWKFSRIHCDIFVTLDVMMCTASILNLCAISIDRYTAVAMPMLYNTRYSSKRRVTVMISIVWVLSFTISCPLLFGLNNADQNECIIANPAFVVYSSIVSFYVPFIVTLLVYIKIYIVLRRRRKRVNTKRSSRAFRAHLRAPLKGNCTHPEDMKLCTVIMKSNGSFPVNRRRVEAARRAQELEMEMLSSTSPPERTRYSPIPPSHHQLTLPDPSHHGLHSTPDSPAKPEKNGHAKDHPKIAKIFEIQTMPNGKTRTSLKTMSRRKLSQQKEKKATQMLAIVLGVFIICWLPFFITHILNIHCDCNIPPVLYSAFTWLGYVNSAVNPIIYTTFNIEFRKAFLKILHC

SMILES: CC1Cc2ccc3c(c2O1)-c1cc(O)cc2c1[C@@H](C3)N(C)CC2 (mixture of isomers)
- Ki ([1]; read-out: Ki): 12 nM

SMILES: CCCN1CCc2cccc3c2[C@H]1Cc1ccc2c(C)c(C)oc2c1-3
- Ki (D(2) dopamine receptor): > 10000 nM
- Ki (D(1A) dopamine receptor): > 10000 nM
- Ki ([1]; read-out: Ki): 510 nM

SMILES: NCCc1c[nH]c2ccc(O)cc12 [SEROTONIN]
- Imax [2]: inactive
- IC50 ([3]; cho): Not Active

SMILES: CCCN1CCc2cccc3c2[C@H]1Cc1cccc(OCC=C(C)C)c1-3
- Ki (D(2) dopamine receptor): > 10000 nM
- Ki (D(1A) dopamine receptor): > 10000 nM
- Ki ([1]; read-out: Ki): 149 nM

SMILES: Cc1cc2ccc3c(c2o1)-c1cccc2c1[C@@H](C3)N(C)CC2
- Ki (D(2) dopamine receptor): > 10000 nM
- Ki (D(1A) dopamine receptor): > 10000 nM
- Ki ([1]; read-out: Ki): 29 nM

SMILES: C#CCOc1cccc2c1-c1cccc3c1[C@@H](C2)N(CCC)CC3
- Ki (D(2) dopamine receptor): > 10000 nM
- Ki (D(1A) dopamine receptor): > 10000 nM
- Ki ([1]; read-out: Ki): 55 nM

SMILES: C=CC(C)c1ccc2c(c1O)-c1cccc3c1[C@@H](C2)N(CCC)CC3 (mixture of isomers)
- Ki ([1]; read-out: Ki): > 10000 nM

SMILES: C#CCOc1cccc2c1-c1cccc3c1[C@@H](C2)N(C)CC3
- Ki (D(2) dopamine receptor): > 10000 nM
- Emax [4]: 73%
- Ki (D(1A) dopamine receptor): > 10000 nM
- EC50 ([5]; read-out: EC50): 180 nM
- Ki ([1]; read-out: Ki): 14 nM

SMILES: C/C=C/COc1cccc2c1-c1cccc3c1[C@@H](C2)N(CCC)CC3
- Ki ([1]; read-out: Ki): 11 nM

SMILES: C=CCc1ccc2c(c1O)-c1cccc3c1[C@@H](C2)N(C)CC3
- Ki (D(2) dopamine receptor): > 10000 nM
- Ki (D(1A) dopamine receptor): > 10000 nM
- Ki ([1]; read-out: Ki): 135 nM

SMILES: COc1cc2c3c(c1)-c1c(O)cccc1C[C@H]3N(C)CC2
- Ki (D(2) dopamine receptor): 235 nM
- Ki (D(1A) dopamine receptor): 46 nM
- Ki ([1]; read-out: Ki): 258 nM

SMILES: C=CCOc1cccc2c1-c1cccc3c1[C@@H](C2)N(CCC)CC3
- Ki (D(2) dopamine receptor): > 10000 nM
- Ki (D(1A) dopamine receptor): > 10000 nM
- Ki ([1]; read-out: Ki): 279 nM

SMILES: C=CCOc1cccc2c1-c1cc(OC)cc3c1[C@@H](C2)N(C)CC3
- Ki (D(2) dopamine receptor): > 10000 nM
- Ki (D(1A) dopamine receptor): > 10000 nM
- Ki ([1]; read-out: Ki): 66 nM

SMILES: C=CC(C)Oc1cccc2c1-c1cccc3c1[C@@H](C2)N(CCC)CC3 (mixture of isomers)
- Ki ([1]; read-out: Ki): > 10000 nM

SMILES: C=CCc1ccc2c(c1O)-c1cc(OC)cc3c1[C@@H](C2)N(C)CC3
- Ki (D(2) dopamine receptor): > 10000 nM
- Ki (D(1A) dopamine receptor): > 10000 nM
- Ki ([1]; read-out: Ki): 144 nM

SMILES: C[C@@H]1Cc2ccc3c(c2O1)-c1cccc2c1[C@@H](C3)N(C)CC2 (relative stereo)
- Imax [2]: inactive
- IC50 ([3]; cho): Not Active
- Ki (D(2) dopamine receptor): > 10000 nM
- Activity (Rattus norvegicus [6]): inactive
- Emax [4]: 127%
- Activity (Rattus norvegicus [7]): Active
- Ki (D(1A) dopamine receptor): > 10000 nM
- Activity (Rattus norvegicus [8]): inactive
- Activity (Rattus norvegicus [9]): Active
- Activity (Rattus norvegicus [10]): inactive
- EC50 ([5]; read-out: EC50): 86 nM
- Activity (Rattus norvegicus [11]): inactive
- Activity (Rattus norvegicus [12]): Active
- Ki ([1]; read-out: Ki): 3.1 nM

SMILES: C=CCc1ccc2c(c1O)-c1cccc3c1[C@@H](C2)N(CCC)CC3
- Ki (D(2) dopamine receptor): > 10000 nM
- Ki (D(1A) dopamine receptor): > 10000 nM
- Ki ([1]; read-out: Ki): 793 nM

SMILES: C=CC(C)c1ccc(O)c2c1C[C@@H]1c3c(cccc3-2)CCN1CCC (mixture of isomers)
- Ki ([1]; read-out: Ki): 626 nM

SMILES: CCCN1CCc2cccc3c2[C@H]1Cc1ccc2c(c1-3)OC(C)C2C (mixture of isomers)
- Ki ([1]; read-out: Ki): 90 nM

SMILES: CCCN1CCc2cccc3c2[C@H]1Cc1ccc2cc(C)oc2c1-3
- Ki (D(2) dopamine receptor): > 10000 nM
- Ki (D(1A) dopamine receptor): > 10000 nM
- Ki ([1]; read-out: Ki): 320 nM

SMILES: CCCN1CCc2cccc3c2[C@H]1Cc1ccc2c(c1-3)OC(C)C2 (mixture of isomers)
- Ki ([1]; read-out: Ki): 340 nM

SMILES: C[C@H]1Cc2ccc3c(c2O1)-c1cccc2c1[C@@H](C3)N(C)CC2 (relative stereo)
- Imax [2]: 100%
- IC50 ([3]; read-out: IC50): 18 nM
- Activity (Rattus norvegicus [13]): inactive
- Ki (D(2) dopamine receptor): > 10000 nM
- Activity (Rattus norvegicus [14]): inactive
- Emax [4]: inactive
- Ki (D(1A) dopamine receptor): > 10000 nM
- Activity (Rattus norvegicus [9]): inactive
- EC50 ([5]; cho): Not Active
- Activity (Rattus norvegicus [12]): inactive
- Ki ([1]; read-out: Ki): 45.3 nM

SMILES: CC1Cc2ccc3c(c2O1)-c1cccc2c1[C@@H](C3)N(C)CC2 (mixture of isomers)
- Imax [2]: 100%
- IC50 ([3]; read-out: IC50): 323 nM
- Ki (D(2) dopamine receptor): > 10000 nM
- Emax [4]: inactive
- Ki (D(1A) dopamine receptor): > 10000 nM
- EC50 ([5]; cho): Not Active
- Ki ([1]; read-out: Ki): 6.7 nM

SMILES: CCCN1CCc2cccc3c2[C@H]1Cc1ccc2c(c1-3)OC(C)(C)C2
- Ki (D(2) dopamine receptor): > 10000 nM
- Ki (D(1A) dopamine receptor): > 10000 nM
- Ki ([1]; read-out: Ki): 630 nM

SMILES: CCCN1CCc2cccc3c2[C@H]1Cc1c(CC=C(C)C)ccc(O)c1-3
- Ki (D(2) dopamine receptor): > 10000 nM
- Ki (D(1A) dopamine receptor): > 10000 nM
- Ki ([1]; cho): Not Active

SMILES: C=C(C)COc1cccc2c1-c1cccc3c1[C@@H](C2)N(CCC)CC3
- Ki (D(2) dopamine receptor): > 10000 nM
- Ki (D(1A) dopamine receptor): > 10000 nM
- Ki ([1]; read-out: Ki): 373 nM

SMILES: C=C(C)Cc1ccc2c(c1O)-c1cccc3c1[C@@H](C2)N(CCC)CC3
- Ki (D(2) dopamine receptor): > 10000 nM
- Ki (D(1A) dopamine receptor): > 10000 nM
- Ki ([1]; cho): Not Active

SMILES: CCCN1CCc2cccc3c2[C@H]1Cc1cccc(O)c1-3
- Ki (D(1A) dopamine receptor): > 10000 nM
- Ki ([1]; read-out: Ki): 45 nM

SMILES: C=CCOc1cccc2c1-c1cccc3c1[C@@H](C2)N(C)CC3
- Imax [2]: 100%
- IC50 ([3]; read-out: IC50): 323 nM
- Ki (D(2) dopamine receptor): > 10000 nM
- Emax [4]: 61%
- Ki (D(1A) dopamine receptor): > 10000 nM
- EC50 ([5]; read-out: EC50): 56 nM
- Ki ([1]; read-out: Ki): 12 nM

SMILES: CC#CCOc1cccc2c1-c1cccc3c1[C@@H](C2)N(CCC)CC3
- Ki (D(2) dopamine receptor): > 10000 nM
- Ki (D(1A) dopamine receptor): > 10000 nM
- Ki ([1]; read-out: Ki): 125 nM

SMILES: CN1CCc2cccc3c2[C@H]1Cc1cccc(O)c1-3
- Ki (D(2) dopamine receptor): 208 nM
- Ki (D(1A) dopamine receptor): 61 nM
- Ki ([1]; read-out: Ki): 49 nM
